Experimental findings from ChEMBL document CHEMBL1255400, “Fasting increases tobramycin oral absorption in mice” (Antimicrob Agents Chemother, 2010) are described below.

The structures appear in SMILES notation.

What all share (assay type): ADME, organism-based
Series [1] is described as follows: Tmax in 15 hrs fasted BALB/c mouse at 50 mg/kg, po. Also on record: dose 50 mg/kg, route oral. Conditions: in vivo. The essentials:
(§1)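 Male BALB/c mice, 6-8 weeks (25-30 g), fed or food-deprived 15 h with water available; tobramycin in physiologic solution given by gavage (50 mg/kg), or 10 mg/kg iv (tail vein) or im (hind leg) in fed mice. Groups of 3 per time point; submandibular blood at 0-180 min; plasma tobramycin by homogeneous enzyme immunoassay; noncompartmental PK analysis.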

Series [2] is described as follows: AUC (0 to infinity) in 15 hrs fasted BALB/c mouse at 50 mg/kg, po. Also on record: time infinity, dose 50 mg/kg, route oral. Conditions: plasma. The essentials:
as §1

A short description of series [3]: Oral bioavailability in 15 hrs fasted BALB/c mouse at 50 mg/kg, po. Conditions: in vivo. The essentials: as §1
The nature of series [4]: AUClast in normally fed BALB/c mouse at 10 mg/kg, iv. Also on record: time 0 - last, dose 10 mg/kg, route intravenous. Conditions: plasma. The method in brief:
as §1

Series [5] is described as follows: Half life in normally fed BALB/c mouse at 10 mg/kg, im. Also on record: dose 10 mg/kg, route intramuscular. Conditions: in vivo. The method in brief:
as §1

Series [6] is described as follows: AUClast in normally fed BALB/c mouse at 10 mg/kg, im. Conditions: plasma. Also on record: time 0 - last, dose 10 mg/kg, route intramuscular. The essentials:
as §1

A short description of series [7]: Tmax in normally fed BALB/c mouse at 10 mg/kg, iv. Also on record: dose 10 mg/kg, route intravenous. Conditions: in vivo. The essentials:
as §1

Series [8] is described as follows: Tmax in normally fed BALB/c mouse at 10 mg/kg, im. Also on record: dose 10 mg/kg, route intramuscular. Conditions: in vivo. The essentials: as §1
Series [9] is described as follows: AUClast in 15 hrs fasted BALB/c mouse at 50 mg/kg, po. Also on record: time 0 - last, dose 50 mg/kg, route oral. Conditions: plasma. The essentials: as §1
Series [10] is described as follows: Cmax in normally fed BALB/c mouse at 10 mg/kg, iv. Also on record: dose 10 mg/kg, route intravenous. Conditions: in vivo. The method in brief: as §1
Series [11] can be described thus: Tmax in normally fed BALB/c mouse at 50 mg/kg, po. Also on record: dose 50 mg/kg, route oral. Conditions: in vivo. The method in brief: as §1
Series [12] in a line: Oral bioavailability in normally fed BALB/c mouse at 10 mg/kg, im. Conditions: in vivo, intramuscular. The essentials: as §1
Series [13] in a line: AUC (0 to infinity) in normally fed BALB/c mouse at 50 mg/kg, po. Also on record: time infinity, dose 50 mg/kg, route oral. Conditions: plasma. The method in brief: as §1
A short description of series [14]: Oral bioavailability in normally fed BALB/c mouse at 50 mg/kg, po. Conditions: in vivo. The essentials:
as §1

Series [15] in a line: Half life in normally fed BALB/c mouse at 50 mg/kg, po. Conditions: in vivo. Also on record: dose 50 mg/kg, route oral. The method in brief:
as §1

Another series deals with Mus musculus. The experiment in a line: Oral bioavailability in normally fed BALB/c mouse at 10 mg/kg, iv. Conditions: in vivo. The essentials:
as §1

Series [16] in a line: AUC (0 to infinity) in normally fed BALB/c mouse at 10 mg/kg, iv. Conditions: plasma. Also on record: time infinity, dose 10 mg/kg, route intravenous. The essentials:
as §1

The nature of series [17]: Cmax in 15 hrs fasted BALB/c mouse at 50 mg/kg, po. Conditions: in vivo. Also on record: dose 50 mg/kg, route oral. The method in brief:
as §1

The nature of series [18]: AUClast in normally fed BALB/c mouse at 50 mg/kg, po. Also on record: time 0 - last, dose 50 mg/kg, route oral. Conditions: plasma. The method in brief:
as §1

Series [19] in a line: Cmax in normally fed BALB/c mouse at 10 mg/kg, im. Also on record: dose 10 mg/kg, route intramuscular. Conditions: in vivo. The essentials:
as §1

Series [20] is described as follows: AUC (0 to infinity) in normally fed BALB/c mouse at 10 mg/kg, im. Also on record: time infinity, dose 10 mg/kg, route intramuscular. Conditions: plasma. The method in brief:
as §1

A short description of series [21]: Half life in 15 hrs fasted BALB/c mouse at 50 mg/kg, po. Also on record: dose 50 mg/kg, route oral. Conditions: in vivo. The method in brief: as §1
The nature of series [22]: Cmax in normally fed BALB/c mouse at 50 mg/kg, po. Also on record: dose 50 mg/kg, route oral. Conditions: in vivo. The essentials: as §1
Series [23] is described as follows: Half life in normally fed BALB/c mouse at 10 mg/kg, iv. Also on record: dose 10 mg/kg, route intravenous. Conditions: in vivo. The method in brief: as §1

As for `NC[C@H]1O[C@H](O[C@H]2[C@H](O)[C@@H](O[C@H]3O[C@H](CO)[C@@H](O)[C@H](N)[C@H]3O)[C@H](N)C[C@@H]2N)[C@H](N)C[C@@H]1O` [TOBRAMYCIN], the time to peak (Tmax) – broadly, the time at which the peak concentration occurs – in series [1] is 15 min; in series [7], 5 min; in series [8], 15 min; in series [11], 15 min. Also, the AUC(0-inf) (in general, the area under the concentration-time curve extrapolated to infinity) in series [2] is 7300 ng·h/mL; in series [13], 316 ng·h/mL; in [16], 11500 ng·h/mL; in [20], 11100 ng·h/mL. The bioavailability (in general, dose-corrected exposure relative to a reference, in per cent) in [3] was found to be 12.4%; in [12] it was 96.5%; in series [14], 0.48%. Besides, the AUC(0-t) – broadly, the area under the concentration-time curve up to a stated or last time point – in series [4] is 11400 ng·h/mL; in series [6] it was 11000 ng·h/mL; in series [9] it was 7060 ng·h/mL; in series [18], 274 ng·h/mL. Besides, the half-life (usually the time in which the quantity being followed falls by half) stood at 17.7 min in [5], 41.6 min in series [15], 22 min in series [21] and 20.3 min in [23]. Further, the Cmax – broadly, the maximum level reached in the sampled fluid or tissue – in [10] came to 35300 ng/mL; in series [17], 7800 ng/mL; in [19], 16500 ng/mL; in [22], 330 ng/mL. For the same molecule, the F with Mus musculus is recorded as 100%.
